# HKDC1 inhibitor = blocks human hexokinase HKDC1 activity | recombinant HKDC1, G6PDH/diaphorase resazurin coupled fluorescence | 0.16% of 340,000 active | inhibition, % at 20 µM | Q2TB90;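 active = inhibition above about 35% when tested at 20 µM, limit read from the data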;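 also: plate controls were DMSO wells with enzyme for no effect and DMSO wells lacking enzyme for full effect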
#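 Assay system: in-house recombinant HK5 (HKDC1) enzyme. Input: HKDC1 at 5 µg/mL. Medium: Tris pH 8.0 buffer with MgCl2, Tween-20, BSA, BME. Dosing: single 20 µM dose. Schedule: 90 min reaction incubation at room temperature, dark. Signal: resazurin-to-resorufin fluorescence via G6PDH and diaphorase coupling, 525/613 nm. Controls: DMSO-enzyme wells negative, buffer-substituted wells positive.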
# M18AAP inhibitor = PfM18AAP enzyme inhibition. recombinant PfM18AAP, H-Glu-NHMec fluorogenic cleavage. inhibition, % at 7.35 µM. 1.2% of 290,000 active. AID 1822;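 active = inhibition above the campaign mean inhibition over all tested compounds plus 3 SD, cut at about 28% in these data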;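 also: 0% = plate median of test compound wells and 100% = 2 mM ZnCl2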
# UBC9 SUMO inh = SUMOylation inhibition; HTRF SUMOylation assay, SAE1/SAE2 + UBC9, in vitro; 0.36% of 290,000 active; inhibition, % at 35 µM; AID 2006; in the data active = inhibition above about 50%, passing the limit was not always enough
# PfGluPho inh = PfG6PD (Plasmodium falciparum) enzyme inhibition. PfGluPho enzyme, NADPH resazurin-diaphorase fluorescence. inhibition, % at 20 µM. 0.78% of 350,000 active. AID 504690;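 active = inhibition reaching at least a set limit at 20 µM in the primary screen, cut at about 59% in these data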;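 also: 0% = DMSO wells with substrate and 100% = DMSO wells lacking glucose-6-phosphate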
# A3G deaminase = inhibitors of human APOBEC3G DNA deaminase; Q9HC16; recombinant A3G, ssDNA deamination FAM/TAMRA fluorescence; inhibition, % at 20 µM; 0.28% of 330,000 active; AID 493012;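 active = inhibition of at least 40% at 20 µM, with no more than 30% in the related APOBEC3A deaminase screen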;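 also: plate controls were DMSO wells with A3G for no effect and wells lacking A3G enzyme for full effect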
# Target sequence (Q9HC16 whole entry, looked up): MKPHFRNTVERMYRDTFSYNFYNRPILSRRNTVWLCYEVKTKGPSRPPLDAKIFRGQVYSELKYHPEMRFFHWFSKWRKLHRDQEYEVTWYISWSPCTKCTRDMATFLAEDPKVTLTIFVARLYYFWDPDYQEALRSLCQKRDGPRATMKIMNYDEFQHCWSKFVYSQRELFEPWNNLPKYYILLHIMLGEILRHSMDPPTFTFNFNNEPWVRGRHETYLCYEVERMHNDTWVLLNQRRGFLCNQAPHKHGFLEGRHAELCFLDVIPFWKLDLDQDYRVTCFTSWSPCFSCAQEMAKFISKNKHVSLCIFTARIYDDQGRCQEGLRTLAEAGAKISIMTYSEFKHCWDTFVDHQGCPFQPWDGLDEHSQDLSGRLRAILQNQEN
# A3A deaminase = blocks human APOBEC3A ssDNA deamination. recombinant A3A, FAM/TAMRA ssDNA deamination fluorescence. P31941. AID 493011. 0.41% of 330,000 active. inhibition, % at 20 µM;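 active = at least 40% inhibition at 20 µM here, with at most 30% in a related deaminase screen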;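 also: plate controls were A3A with DMSO for no effect and wells lacking A3A enzyme for full effect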
# Target sequence (P31941 whole entry, looked up): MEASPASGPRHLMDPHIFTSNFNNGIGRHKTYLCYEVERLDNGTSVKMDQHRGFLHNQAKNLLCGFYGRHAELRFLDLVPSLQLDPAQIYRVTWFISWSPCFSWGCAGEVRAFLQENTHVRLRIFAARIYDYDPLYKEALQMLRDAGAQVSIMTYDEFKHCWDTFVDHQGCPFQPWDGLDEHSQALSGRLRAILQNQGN
# APOBEC3A confirm = APOBEC3A (human) deaminase inhibition, confirmed; inhibition, % at 20 µM; shares compounds with A3A deaminase; recombinant A3A, ssDNA deaminase UDG fluorescence assay; 63% of 1,400 active;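 active = inhibition reaching a set limit, 80% of the first screen's cutoff, at 20 µM in any replicate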;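 also: plate controls were DMSO wells with A3A for no effect and wells lacking A3A enzyme for full effect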
# UDG ctr A3A = UDG inhibition in APOBEC3A counter-screen. shares compounds with A3A deaminase. UDG counterscreen, FAM/TAMRA uracil oligo fluorescence. inhibition, % at 20 µM. 1,000 tested, under 10 active; call rule not given here
# * = called active by the depositor; nt = not tested or not shown. In the library only some 2.4% were active in any assay of this set; here they are far more common.
SMILES,HKDC1 inhibitor,M18AAP inhibitor,UBC9 SUMO inh,PfGluPho inh,A3G deaminase,A3A deaminase,APOBEC3A confirm,UDG ctr A3A
Cc1ccc(-c2noc(CN(C)C(=O)Nc3ccc(F)cc3)n2)cc1,-4,-18,5,8,-5,-1,nt,nt
CN(CCC1CCCCO1)C(=O)CCc1nnc(CCCCc2ccccc2)o1 (stereo unspecified),11,-12,9,6,-5,-5,nt,nt
CCC1CCC(C(=O)NC(CCSC)C(=O)NCCc2ccc(S(N)(=O)=O)cc2)CC1 (stereo unspecified),-3,-13,11,4,5,-3,nt,nt
Cc1cccc(CCN2C(N(C)C)=NC[C@@H]2C)c1,2,nt,nt,-5,18,-1,nt,nt
N#CCC(=O)Nc1ccc(C(=O)OCC(=O)NCCCc2ccccc2)cc1,-1,1,5,-7,-9,-4,nt,nt
C[n+]1cn(CC(O)COCc2ccccc2)c2ccccc21 (stereo unspecified),-3,2,23,-6,13,56*,77*,4
CC(C)(C)C1CCC(OC(=O)C[N+]2(C)CCCCC2)CC1 (stereo unspecified),-11,6,15,8,11,90*,84*,1
COc1cc(/C=N/NC(=O)c2cc(-c3ccco3)nc3ccccc23)cc(OC)c1O,4,12,60,37,20,15,nt,nt
CCC(C)NC(=O)c1ccc(N2CC3CC(C2)c2cccc(=O)n2C3)c(NC(=O)c2c(F)cccc2F)c1 (stereo unspecified),nt,nt,nt,19,nt,nt,nt,nt
C=CCNC(=O)c1ccccc1NC(=O)C1CCN(S(=O)(=O)c2ccc(SC)cc2)CC1,0,-2,-6,-2,12,44*,60*,-3
N#C/C(=C\c1cccc(Oc2ccc(C(F)(F)F)cc2[N+](=O)[O-])c1)c1nc2ccccc2[nH]1,3,-2,0,10,0,2,nt,nt
O=C(CSc1nccc(-c2cccs2)n1)Nc1cccc(Cl)c1Cl,0,-7,9,8,-11,-3,nt,nt
CC(C)(C)C1CCC(OC(=O)C[N+]2(C)CCCC2)CC1 (stereo unspecified),-1,-10,8,19,15,47*,79*,2
COc1cc(C(N)=O)cc(Br)c1OC,-6,-3,-2,7,17,44*,47*,1
CCNC(=O)Cn1cc(C#N)c2ccccc21,-7,7,-20,-15,20,53*,11,nt
Cc1ccc(N2C(SCC(=O)O)=NC(=Nc3cccc(C)c3)C23CCCC3)cc1,-2,2,-2,9,5,44*,15*,-2
COc1cc(/C=C/c2cc[n+](C)cc2)ccc1OCC(=O)Nc1ccc(Cl)c(Cl)c1,12,5,35,21,13,81*,78*,4
N#CCC(=O)N/N=C\c1ccc(OC/C=C/c2ccccc2)cc1,-5,13,7,-2,-8,-2,nt,nt
CCCc1n(CC(O)COC2CCCCC2)c2ccccc2[n+]1C (stereo unspecified),-4,-15,-6,4,13,56*,76*,1
CN(C(=O)COn1nnc2ccc(Cl)cc21)C1CCS(=O)(=O)C1 (stereo unspecified),-8,nt,nt,6,-8,-3,nt,nt
Cc1cccc(NC(=O)CSCC(=O)Nc2cc(S(=O)(=O)N3CCOCC3)ccc2N2CCCC2)c1,-2,3,11,3,-8,96*,3,-3
CC(Sc1n[nH]c(=O)[nH]c1=O)C(=O)OCc1ccccc1 (stereo unspecified),0,-7,-2,-11,-8,-21,nt,nt
Cc1cccc(C(=O)Nc2ccc(S(=O)(=O)N3CCOCC3)cc2C)c1,-2,-13,6,-6,13,43*,52*,-1
C/C(=N\NC(=O)CN1CCCCC1)c1ccccc1O,-12,24,28,-30,11,40*,20,nt
CCOc1ccc(C(=O)Nn2cnnc2)cc1,-7,22,-2,11,-6,-7,nt,nt
SMILES,HKDC1 inhibitor,M18AAP inhibitor,UBC9 SUMO inh,PfGluPho inh,A3G deaminase,A3A deaminase,APOBEC3A confirm,UDG ctr A3A
COc1ccc(Cl)cc1NC(=O)CN(C)C(=O)Cc1ccsc1,-1,nt,nt,25,-9,22,nt,nt
O=C(CCS(=O)(=O)c1ccc(Cl)cc1)Nc1ccccc1Br,1,-4,-1,-2,-3,1,nt,nt
CC(C)CN(C(=O)CCCc1nc2ccccc2c(=O)[nH]1)c1c(N)n(Cc2ccccc2)c(=O)[nH]c1=O,-3,nt,nt,-5,4,42*,2,nt
CCN1CCN(c2ccc(S(=O)(=O)N3CCOCC3)cc2NC(=O)c2ccc(Cl)cc2Cl)CC1,0,nt,nt,18,4,45*,24,nt
CC(C)(C)NC(=O)CSc1nc2ccc(NC(=O)CSc3nnc(N)s3)cc2s1,6,-5,13,20,-3,48*,69*,4
CC[n+]1c(C)n(C)c2cc(S(=O)(=O)N(C)C)ccc21,-3,-12,17,3,19,82*,77*,-2
Cc1cc(=O)n2[nH]c(C)c(-c3ccccc3)c2n1,-3,-2,19,-7,-10,-6,nt,nt
CN1CCN(c2ccc(Cl)cc2NC(=O)CC2OC(=O)c3ccccc32)CC1 (stereo unspecified),-2,nt,nt,6,29,96*,69*,-2
COc1ccc(CCCC(=O)NC2CCCCC2C)c(C)c1 (stereo unspecified),-9,-1,30,4,29,71*,71*,3
COCCN(C(=O)c1ccc2c(c1)C(=O)N(c1ccccc1Cl)C2=O)c1c(N)n(CC(C)C)c(=O)[nH]c1=O,-7,nt,nt,-15,nt,nt,nt,nt
Brc1ccc(-c2cn3ccccc3n2)s1,-1,8,10,30,0,-1,nt,nt
O=C(c1ccccc1)c1ccccc1N1C(=O)C=CC1=O,-1,-85,8,55,10,1,nt,nt
CN(C)c1cccc(C(=O)OCc2cc(=O)oc3cc(O)ccc23)c1,5,11,nt,-4,19,74*,75*,-2
N#C/C(=C\c1ccc(Cl)cc1)c1nc(-c2ccco2)cs1,-8,-8,32,1,14,41*,28,nt
Cc1cc(C)nc(SCC(=O)N/N=C/c2cccn2-c2cccc(C(F)(F)F)c2)n1,1,5,14,2,10,42*,17,nt
CCn1c(C)cc(/C=C2\NC(=O)N(CC(=O)Nc3ccc(F)cc3)C2=O)c1C,3,4,12,-13,10,66*,74*,2
CC[n+]1c(C)sc2c(C)cc(C)cc21,0,20,16,39,16,34,nt,nt
COc1ccc(S(=O)(=O)Nc2ccc(N(C)C(C)=O)cc2)cc1,-3,5,13,-3,1,1,nt,nt
CCN(CC(=O)Nc1cc(Cl)ccc1C)C(=O)c1cc([N+](=O)[O-])ccc1N1CCOCC1,0,nt,nt,-7,3,80*,0,nt

# Source: PubChem BioAssay (several laboratories)
